Experimental data taken from article PMC8320611 (Current Research in Toxicology, 2020).

Tests used:
[1] = tested on: HT29 clone 19A human colon tumor cells; details: ref Pool-Zobel et al., 2000, cited from earlier work; for DNA strand breaks (comet assay): 15 min incubation, 100 μM END and ENL
HT29 cells [2] = assay: Resazurin reduction assay; type: cell-based, human; details: HT29, 1 h or 24 h incubation, 0–100 μM, vs negative control 1% DMSO
Outline: (§1)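 Cells were seeded at 180,000 per well (HepG2 in RPMI 1640, HT29 in DMEM; 5% FCS, 37 °C, 5% CO2). After 24 h they were exposed to 0.1, 1, 10 or 100 μM test compound for 1 h or 24 h, using DMSO stocks diluted 1:100, in triplicate. Controls were 0.1% SDS and 1% DMSO. Cells were washed and given resazurin for 1 h; fluorescence was read at 544/590 nm. Blank-subtracted values are % of DMSO control, mean ± SD of three experiments.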

[3] = tested on: human ovary carcinoma cell line ES-2; details: ES-2, 48 h incubation, at 1 mM; ref Liu et al., 2017; cited from earlier work
HepG2 cells [4] = assay: Resazurin reduction assay; type: cell-based, human; details: HepG2, 1 h or 24 h incubation, 0–100 μM, vs negative control 1% DMSO
Outline: as §1

HepG2 cells [5] = assay: Comet assay; type: cell-based, human; details: for Total DNA strand breaks with FPG treatment (%-TI): HepG2, 24 h, 10 or 100 μM, FPG treated, two independent experiments; for Background DNA-strand breaks (tail intensity): HepG2, 24 h incubation, 10–100 μM, without FPG
Outline: (§2)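 Cells at 80–90% confluence, viability >80% by trypan blue (HepG2 in RPMI 1640, HT29 in DMEM; 5% FCS) were exposed 24 h to 10 or 100 μM test compound from DMSO stock diluted 1:1000. Controls were 0.1% DMSO and 10 J/m2 UVC. Slides were lysed overnight at 4 °C, then treated with FPG or buffer. Unwinding was pH 13.5, 20 min; electrophoresis 20 min, 25 V. Mean tail intensity was scored on 2 × 50 cells/slide. Without FPG: three independent experiments; with FPG: two, in duplicate.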

[6] = in vitro studies; ref Prasad, 2000; cited from earlier work
[7] = ref Hu et al., 2007; cited from earlier work
HT29 cells [8] = assay: Comet assay; type: cell-based, human; details: for Total DNA strand breaks with FPG treatment (%-TI): HT29, 24 h, 10 or 100 μM, FPG treated, two independent experiments; for Background DNA-strand breaks (tail intensity): HT29, 24 h incubation, 10–100 μM, without FPG
Outline: as §2

[9] = tested on: extracellular vascular endothelial growth factor (VEGF); details: in vivo, mice with established human breast cancer; ref Dabrosin et al., 2002; cited from earlier work
[10] = tested on: microbiota from human faeces; details: incubation with microbiota from human faeces for 24 h; ref Heinonen et al., 2001; cited from earlier work
[11] = stated in the introduction, no reference given; cited from earlier work
[12] = tested on: human myelocytic HL-60 leukemia cancer cells; details: HL-60, incubation with 0.5–40 μM; ref Park et al., 2008; cited from earlier work

OC[C@H](Cc1cccc(O)c1)[C@H](CO)Cc1cccc(O)c1 [END, (2R,3R)-2,3-bis[(3-hydroxyphenyl)methyl]butane-1,4-diol]
DNA strand breaks (comet assay) [1]: no differences to the negative control
Oxidised pyrimidine DNA bases [1]: reduced
Relative vitality (HT29 cells [2]): no significant reductions
Vitality [3]: significant decrease in vitality
Relative vitality (HepG2 cells [4]): no significant reductions
Total DNA strand breaks with FPG treatment (%-TI) (HepG2 cells [5]): No modulation
Background DNA-strand breaks (tail intensity) (HepG2 cells [5]): No significant modulation
Levels of reactive oxygen species (antioxidant effect) [6]: reduce the levels of reactive oxygen species
Protection against DNA damage and lipid peroxidation [7]: protect against DNA damage and lipid peroxidation
Total DNA strand breaks with FPG treatment (%-TI) (HT29 cells [8]): No modulation
Background DNA-strand breaks (tail intensity) (HT29 cells [8]): No significant modulation

O=C1OC[C@H](Cc2cccc(O)c2)[C@H]1Cc1cccc(O)c1 [ENL, (3R,4R)-3,4-bis[(3-hydroxyphenyl)methyl]oxolan-2-one]
DNA strand breaks (comet assay) [1]: no differences to the negative control
Oxidised pyrimidine DNA bases [1]: reduced
Oxidized purine DNA bases [1]: had such an impact
Relative vitality (HT29 cells [2]): no significant reductions
Vitality [3]: significant decrease in vitality
Relative vitality (HepG2 cells [4]): no significant reductions
Extracellular VEGF [9]: suppressed
Total DNA strand breaks with FPG treatment (%-TI) (HepG2 cells [5]): no significant modulation
Background DNA-strand breaks (tail intensity) (HepG2 cells [5]): No significant modulation
Levels of reactive oxygen species (antioxidant effect) [6]: reduce the levels of reactive oxygen species
Protection against DNA damage and lipid peroxidation [7]: protect against DNA damage and lipid peroxidation
Total DNA strand breaks with FPG treatment (%-TI) (HT29 cells [8]): no significant modulation
Background DNA-strand breaks (tail intensity) (HT29 cells [8]): No significant modulation

COc1cc([C@H]2OC[C@H]3[C@@H]2CO[C@@H]3c2ccc(O[C@@H]3O[C@H](CO)[C@@H](O)[C@H](O)[C@H]3O)c(OC)c2)ccc1O[C@@H]1O[C@H](CO)[C@@H](O)[C@H](O)[C@H]1O [Pin-DG, pinoresinol diglycoside]
Conversion into END and ENL [10]: 55%

COc1cc(C[C@@H](CO)[C@H](CO)Cc2ccc(O)c(OC)c2)ccc1O [Seco, secoisolariciresinol]
Conversion into END and ENL [10]: 72%
Levels of reactive oxygen species (antioxidant effect) [6]: reduce the levels of reactive oxygen species
Protection against DNA damage and lipid peroxidation [7]: protect against DNA damage and lipid peroxidation

COc1cc(C[C@@H](CO[C@@H]2O[C@H](CO)[C@@H](O)[C@H](O)[C@H]2O)[C@H](CO[C@@H]2O[C@H](CO)[C@@H](O)[C@H](O)[C@H]2O)Cc2ccc(O)c(OC)c2)ccc1O [Seco-DG, seco-diglycoside]
Solubility in water [11]: highly soluble

COc1cc([C@H]2OC[C@H]3[C@@H]2CO[C@@H]3c2cc(OC)c(O)c(OC)c2)cc(OC)c1O [Syr, 4,4′-(1S,3aR,4S,6aR)-Tetrahydro-1H,3H-furo[3,4-c]furan-1,4-diylbis(2,6-dimethoxy-phenol)]
Relative vitality (HT29 cells [2]): no significant reductions
Relative vitality (HepG2 cells [4]): no significant reductions
Cell vitality (MTT assay) [12]: significant concentration-dependent decrease

O=c1c(-c2ccc(O)cc2)coc2cc(O)cc(O)c12 [genistein, reference compound]
DNA strand breaks (comet assay) [1]: induced highly significant
